From ChEMBL document CHEMBL5303300, “EUbOPEN Chemogenomics Library - Multiplex” (2023)
Values joined by “and” are separate entries in the source; they are usually repeats but may differ in a detail not shown here. Equal entries are not always repeated.

Test system: U2OS
Experiment: Multiplex assay against U2OS
Format: toxicity, cell-based
Details: human, number of replicates 2
Summary of the method: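 Hoechst33342, BioTracker Green Microtubule Cytoskeleton Dye, MitoTracker Red and Annexin V Alexa Fluor 680 were added to live cells at seeding, and imaging on a CQ1 microscope at 37°C and 5% CO2 followed compound addition. Gating by CellPathfinder machine learning separated cells into Hoechst high-intensity objects or normal cells, then normal cells into healthy, pyknosed or fragmented nuclei, then pyknosed cells into mitotic or apoptotic. Per cents of healthy-nucleus cells are reported for the tubulin, mitochondrial-mass and membrane-permeability phenotypes.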

[1] = 12 h, 1 µM, compound concentration 1 uM
[2] = 12 h, 10 µM, compound concentration 10 uM
[3] = 24 h, 1 µM, compound concentration 1 uM
[4] = 24 h, 10 µM, compound concentration 10 uM
[5] = 48 h, 1 µM, compound concentration 1 uM
[6] = 48 h, 10 µM, compound concentration 10 uM

COc1ccc(F)c(F)c1C(=O)c1cnc(NC2CCN(S(C)(=O)=O)CC2)nc1N [RG-547]
Population Apoptotic (%) [1]: 25% and 66% | Population Fragmented Nuclei (%) [1]: 21% and 7% | Population Healthy Nuclei (%) [1]: 68% and 81% | Population Hoechst High Intensity Objects (%) [1]: 0% and 1% | Population Membrane Permeable-Phenotype (%) [1]: 7% and 3% | Population Mitochondria Different-Phenotype (%) [1]: 3% and 2% | Population Mitotic Cells (%) [1]: 75% and 33% | Population Normal (%) [1]: 100% and 98% | Population Pyknosed Nuclei (%) [1]: 10% | Population Tubulin-Different-Phenotype (%) [1]: 69% and 80% | Population Apoptotic (%) [2]: 77% and 70% | Population Fragmented Nuclei (%) [2]: 20% and 12% | Population Healthy Nuclei (%) [2]: 44% and 42% | Population Hoechst High Intensity Objects (%) [2]: 0% and 1% | Population Membrane Permeable-Phenotype (%) [2]: 9% and 14% | Population Mitochondria Different-Phenotype (%) [2]: 0% and 6% | Population Mitotic Cells (%) [2]: 22% and 30% | Population Normal (%) [2]: 100% and 98% | Population Pyknosed Nuclei (%) [2]: 36% and 44% | Population Tubulin-Different-Phenotype (%) [2]: 72% and 57% | Population Apoptotic (%) [3]: 57% and 70% | Population Fragmented Nuclei (%) [3]: 13% and 9% | Population Healthy Nuclei (%) [3]: 66% and 77% | Population Hoechst High Intensity Objects (%) [3]: 0% | Population Membrane Permeable-Phenotype (%) [3]: 4% | Population Mitochondria Different-Phenotype (%) [3]: 4% and 3% | Population Mitotic Cells (%) [3]: 42% and 30% | Population Normal (%) [3]: 100% and 99% | Population Pyknosed Nuclei (%) [3]: 19% and 12% | Population Tubulin-Different-Phenotype (%) [3]: 66% and 79% | Population Apoptotic (%) [4]: 85% | Population Fragmented Nuclei (%) [4]: 15% and 12% | Population Healthy Nuclei (%) [4]: 41% and 32% | Population Hoechst High Intensity Objects (%) [4]: 0% and 2% | Population Membrane Permeable-Phenotype (%) [4]: 21% and 12% | Population Mitochondria Different-Phenotype (%) [4]: 21% and 12% | Population Mitotic Cells (%) [4]: 15% and 14% | Population Normal (%) [4]: 100% and 97% | Population Pyknosed Nuclei (%) [4]: 43% and 54% | Population Tubulin-Different-Phenotype (%) [4]: 68% and 72% | Population Apoptotic (%) [5]: 85% | Population Fragmented Nuclei (%) [5]: 30% and 20% | Population Healthy Nuclei (%) [5]: 39% and 65% | Population Hoechst High Intensity Objects (%) [5]: 0% | Population Membrane Permeable-Phenotype (%) [5]: 11% and 2% | Population Mitochondria Different-Phenotype (%) [5]: 5% and 1% | Population Mitotic Cells (%) [5]: 14% | Population Normal (%) [5]: 100% and 99% | Population Pyknosed Nuclei (%) [5]: 30% and 13% | Population Tubulin-Different-Phenotype (%) [5]: 66% and 75% | Population Apoptotic (%) [6]: 94% and 87% | Population Fragmented Nuclei (%) [6]: 14% and 10% | Population Healthy Nuclei (%) [6]: 11% and 2% | Population Hoechst High Intensity Objects (%) [6]: 5% and 0% | Population Mitotic Cells (%) [6]: 5% and 12% | Population Normal (%) [6]: 94% and 100% | Population Pyknosed Nuclei (%) [6]: 74% and 86% | Population Tubulin-Different-Phenotype (%) [6]: 88% and 100%
